High-throughput results (PubChem)
ABCB1 block: inhibitors of human ABCB1 transporter, ABCG2 counter-screen; CCRF-Adr cells, JC-1 efflux, flow cytometry; inhibition, % at 6.6 µM; actives 0.067% (n = 190,000); AID 1326; P08183; in the data active means inhibition above about 40%;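 further: 0% = vehicle and 100% = reference inhibitor; higher value means more JC-1 retained so stronger ABCB1 efflux block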
Target sequence (P08183 whole entry, looked up): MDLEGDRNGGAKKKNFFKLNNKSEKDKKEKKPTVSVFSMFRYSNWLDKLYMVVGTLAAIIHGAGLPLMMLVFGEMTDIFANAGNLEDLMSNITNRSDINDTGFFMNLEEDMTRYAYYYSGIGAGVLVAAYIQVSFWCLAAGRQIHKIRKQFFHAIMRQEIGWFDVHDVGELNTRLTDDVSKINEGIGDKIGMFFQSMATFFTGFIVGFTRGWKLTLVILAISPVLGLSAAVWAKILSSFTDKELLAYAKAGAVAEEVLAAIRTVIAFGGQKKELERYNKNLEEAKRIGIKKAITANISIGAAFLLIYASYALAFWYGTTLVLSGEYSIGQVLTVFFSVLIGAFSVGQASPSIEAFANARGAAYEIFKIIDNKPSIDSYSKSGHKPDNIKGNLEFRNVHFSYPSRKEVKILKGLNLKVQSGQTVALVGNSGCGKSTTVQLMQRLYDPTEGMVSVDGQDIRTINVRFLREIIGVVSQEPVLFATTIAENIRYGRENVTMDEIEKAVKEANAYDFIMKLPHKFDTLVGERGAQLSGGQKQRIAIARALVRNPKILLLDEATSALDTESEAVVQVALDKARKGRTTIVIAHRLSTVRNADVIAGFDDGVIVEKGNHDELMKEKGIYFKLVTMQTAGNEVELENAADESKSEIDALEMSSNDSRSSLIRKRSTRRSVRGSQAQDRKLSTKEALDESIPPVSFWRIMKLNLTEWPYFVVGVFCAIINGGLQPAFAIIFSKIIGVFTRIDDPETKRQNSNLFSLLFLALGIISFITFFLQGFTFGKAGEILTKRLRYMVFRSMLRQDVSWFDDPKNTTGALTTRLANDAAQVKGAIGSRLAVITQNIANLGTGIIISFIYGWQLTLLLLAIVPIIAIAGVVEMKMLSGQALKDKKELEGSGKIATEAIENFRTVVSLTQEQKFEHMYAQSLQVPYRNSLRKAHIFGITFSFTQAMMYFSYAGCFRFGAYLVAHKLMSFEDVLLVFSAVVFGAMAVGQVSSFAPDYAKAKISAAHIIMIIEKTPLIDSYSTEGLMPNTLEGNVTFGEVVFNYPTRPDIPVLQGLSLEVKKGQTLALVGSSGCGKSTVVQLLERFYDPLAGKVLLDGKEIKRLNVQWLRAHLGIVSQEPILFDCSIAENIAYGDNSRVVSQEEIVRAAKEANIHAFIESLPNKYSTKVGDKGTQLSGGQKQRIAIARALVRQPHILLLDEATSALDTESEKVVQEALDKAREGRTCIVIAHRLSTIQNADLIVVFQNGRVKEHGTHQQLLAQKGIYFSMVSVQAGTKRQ
ABCG2 block: human ABCG2 inhibition, ABCB1 as counter-screen. Q9UNQ0. IgMXP3 cells, JC-1 efflux, flow cytometry. inhibition, % at 6.6 µM. actives 0.1% (n = 190,000). AID 1325;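 active means inhibition above 80%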;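 further: 0% = DMSO and 100% = nicardipine control wells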
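Test system: IgMXP3 (ABCG2) plus far-red-tagged CCRF-Adr (ABCB1) cells. Reagent: JC-1 dye as substrate. Timing: 10 min exposure at 25 °C with rotation, no wash. Measured by: flow cytometric JC-1 green MFI at 530 nm. Read-out: percent efflux inhibition, scaled nicardipine 100% to DMSO 0%. Control set: nicardipine and DMSO wells.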
PKD1 kinase inh: inhibitors of human PKD1 kinase. Q15139. PKD1 kinase fluorescence polarization assay. inhibition, % (concentration not given with the values). actives 0.056% (n = 200,000)
GSH fluor: GSH bead compound fluorescence profile | GSH beads flow cytometry, compound fluorescence 488/530 nm; stronger effect = higher value | fluorescence (KMESF) at 10 µM | actives 0.25% (n = 190,000); in the data active means fluorescence above about 89;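 further: glutathione beads carrying GST-tagged Bcl family fusion proteins plus one bare bead set; values are compound well signal with DMSO vehicle wells as background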
Avidin bead fluor: avidin bead compound fluorescence profile; fluorescence (KMESF) at 10 µM; Avidin beads, compound fluorescence 488/530 nm, flow cytometry; stronger effect = higher value; actives 0.38% (n = 220,000); in the data active means fluorescence above about 47
L major viab: inhibitors of Leishmania major promastigote growth; actives 9% (n = 200,000); inhibition, % at 10 µM; AID 1063; Leishmania major promastigotes, resazurin fluorescence viability;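 further: promastigotes grown with compound for 44 hours at 28 °C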
* = called active by the depositor; · = not tested or not shown. The full list was thinned out, with hits kept by preference. Unless noted, no stated cut-off is given here; in the data, active means inhibition above about 50%; inactive means the rest.

SMILES | ABCB1 block | ABCG2 block | PKD1 kinase inh | GSH fluor | Avidin bead fluor | L major viab
O=C(NCCN1CCN(Cc2ccc([N+](=O)[O-])cc2)CC1)C(=O)Nc1ccccc1 | 1 | 1 | -4 | 33 | 18 | -2
C/C(=N\NC(=O)c1cc2c(s1)CCC(C)C2)c1ccncc1 (configuration not stated) | 6 | 12 | -3 | 7 | 12 | 97*
COc1cccc(N(C(=O)c2cnccn2)C(C(=O)NC2CCCCC2)c2ccc(Cl)cc2)c1 (configuration not stated) | 1 | 1 | -10 | 43 | 7 | -1
COc1ccc(C)cc1S(=O)(=O)NC1CCCCC1C (configuration not stated) | 0 | 1 | -2 | 18 | 8 | -3
COc1cc(CNC(C)(C)CO)cc(Br)c1OCc1ccccc1 | 0 | 0 | -1 | 18 | 12 | 80*
Cn1nc(C(F)(F)F)c(C(=O)Nc2ccc(F)cc2F)c1Sc1ccc(Cl)cc1 | 2 | 17 | -6 | 25 | 18 | -2
CCCC(c1nnnn1C1CCCC1)N1CCN(C(=O)c2ccco2)CC1 (configuration not stated) | 1 | 1 | -1 | 12 | 18 | 43
CCC(CC)C(=O)NN(C(=O)c1ccncc1)C1CC(=O)N(c2ccccc2)C1=O (configuration not stated) | · | · | · | · | 6 | ·
CCOC(=O)c1nc(Nc2cc(C)cc(C)c2)c2ccccc2n1 | 0 | 9 | 2 | 15 | 11 | 52*
CC(C)[C@H](NC(=O)c1ccccc1)C(=O)OCC(=O)NCCC1=CCCCC1 | 1 | -3 | -7 | 8 | 54* | 59*
Cc1cc(C(=O)CCl)c(C)n1CCc1ccc(F)cc1 | 0 | 2 | 6 | 7 | 20 | 100*
CC(=O)Oc1c(-c2ccco2)oc2ccccc2c1=O | 0 | 18 | -3 | 10 | 9 | -8
CCCCOc1ccc(C(=O)CCN2CCCCC2)cc1 | 1 | 1 | -5 | 20 | 7 | 92*
CC(C)Oc1ccc(C(=O)NCc2cccs2)cc1 | 0 | 3 | 2 | 13 | 15 | -4
CCN(CC)CCNC(=S)Nc1ccc2nc(N3CCCC3)cc(C)c2c1 | 0 | -1 | -3 | 12 | 22 | 86*
Oc1ccccc1N1CCN(CC(O)COCc2ccccc2Cl)CC1 (configuration not stated) | 0 | -1 | -8 | 12 | 11 | 85*
CCCCN(CC)S(=O)(=O)c1ccc(C(=O)Nc2nnc(-c3cccs3)o2)cc1 | 0 | 2 | -1 | 23 | 35 | 99*
CCOc1ccc(-c2nc(C#N)c(NCc3ccco3)o2)cc1 | 1 | 6 | -5 | 11 | 9 | -11
COc1ccc(NC(=O)CSc2nnc(NC(=O)c3ccc(S(=O)(=O)N4CCOCC4)cc3)s2)cc1 | -2 | -9 | -9 | 4 | 7 | 76*
COc1ccc(C(=O)Nc2c(-c3cccs3)c(=O)c3ccccc3n2C)cc1 | · | · | · | · | 7 | ·
Cc1cc(CN(C)Cc2ccc(OCC(O)CN(C)Cc3ccccc3)cc2)on1 (configuration not stated) | 4 | 0 | 5 | 20 | 6 | 88*
O=C(c1cc([N+](=O)[O-])cc([N+](=O)[O-])c1)N(Cc1nnc(-c2ccccc2Cl)o1)C1CC1 | 2 | 10 | 3 | 13 | 19 | 82*
Cc1cccc(/C=C/C(=O)c2cc(Br)ccc(=O)c2O)c1 | 0 | 0 | 6 | 23 | 13 | 100*
Cn1c(=O)c2c(ncn2CC(=O)Nc2ccccc2Sc2ccccc2)n(C)c1=O | 2 | 24 | -8 | 15 | 14 | -3
COC(=O)COc1cccc(NC(=O)c2ccccc2)c1 | 1 | 5 | -6 | 14 | 9 | -4
COc1ccc(CCNC(=O)Cc2c(Cl)cccc2Cl)cc1 | 1 | 5 | -9 | 18 | 15 | -5
Cc1nc2cc(N3CCCCC3)c(NC(=O)c3ccncc3)cc2c(=O)n1Cc1ccc(Cl)cc1 | 2 | 4 | -7 | 16 | 30 | 11
C=CCN(c1ccc(F)cc1)S(=O)(=O)c1cc(C(=O)OCC(=O)N(C)C2CCS(=O)(=O)C2)ccc1Cl (configuration not stated) | · | · | · | · | 6 | ·
